# Data published in ChEMBL document CHEMBL1141214, “Use of structure-based drug design approaches to obtain novel anthranilic acid acyl carrier protein synthase inhibitors” (J Med Chem, 2005).
# “And” between values parts separate entries of the source, which are not always exact repeats. Equal entries are not always repeated.
# What was measured:
# [1] = biological target: T1, Holo-[acyl-carrier-protein] synthase (Bacillus subtilis (strain 168), UniProt P96618); experiment: Inhibitory activity against Bacillus subtilis AcpS by HTRF assay
# T1 sequence (P96618 whole entry): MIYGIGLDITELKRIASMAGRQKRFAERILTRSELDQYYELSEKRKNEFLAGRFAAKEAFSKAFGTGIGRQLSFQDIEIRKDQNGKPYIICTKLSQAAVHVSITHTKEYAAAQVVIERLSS
# Bacillus subtilis = experiment: Inhibitory activity against Bacillus subtilis 168; format: functional
# Outline: (§1)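 Broth microdilution per NCCLS in Mueller-Hinton II broth; serial dilutions in microtiter wells, inoculum 10⁵ CFU/mL, 100 μL final. Incubated 18–22 h at 35 °C in ambient air. MIC taken as lowest concentration giving complete visible growth inhibition by unaided eye.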
# Staphylococcus aureus = experiment: Inhibitory activity against methicillin-resistant Staphylococcus aureus MRSA; format: functional
# Outline: (§2)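 Broth microdilution per NCCLS in Mueller-Hinton II broth; serial compound dilutions inoculated to 10⁵ CFU/mL, incubated 18–22 h at 35 °C in ambient air. MIC taken as lowest concentration completely inhibiting visible growth (unaided eye).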
# Enterococcus faecalis = experiment: Inhibitory activity against vancomycin-resistant Enterococcus faecalis VRE; format: functional; outline: as §2
# Streptococcus pneumoniae = experiment: Inhibitory activity against penicillin-resistant Streptococcus pneumoniae penR; format: functional; outline: as §2
# Escherichia coli = experiment: Inhibitory activity against Escherichia coli; format: functional; outline: as §1
# Candida albicans = experiment: Inhibitory activity against Candida albicans; format: functional; outline: as §1
SMILES,IC50 [1],MIC (Bacillus subtilis) [µg/mL],MIC (Staphylococcus aureus) [µg/mL],MIC (Enterococcus faecalis) [µg/mL],MIC (Streptococcus pneumoniae) [µg/mL],MIC (Escherichia coli) [µg/mL],MIC (Candida albicans) [µg/mL]
C/C(=C\c1ccc(Cl)cc1)C(=O)Nc1cc(Cl)ccc1C(=O)O,32.3 µM,32,32,64,32,> 128,> 128
O=C(O)c1cc(Cl)ccc1NC(=O)c1cccc2c1-c1ccccc1C2=O,0.821 µM and 0.82 µM,–,–,–,–,–,–
CC(Cc1ccccc1)C(=O)Nc1ccc(Cl)cc1C(=O)O (configuration not stated),2.83 µM and 2.8 µM,–,–,–,–,–,–
CSC(Cc1ccc(Cl)cc1)C(=O)Nc1ccc(Cl)cc1C(=O)O (configuration not stated),1.43 µM and 1.4 µM,64,64,128,64,> 128,> 128
NS(=O)(=O)c1cc(C(=O)O)c(NCc2ccco2)cc1Cl [FUROSEMIDE],12.7 µM,–,–,–,–,–,–
